The test system of assay [1] is AncDyPD‐b1 D222A. Briefly: Steady-state kinetics of peroxidase activity, AncDyPD-b1 D222A variant. It is filed as biochemical. Particulars: for n (cooperativity constant): cooperativity model, 25 °C, H2O2 with ABTS as electron donor. The method in brief:
(§1)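 Purified untagged (SUMO-cleaved) mutant ancestral DyP, expressed in E. coli. H2O2 varied at 25 °C in 50 mM sodium citrate at the ABTS optimal pH 3.0. ABTS was held at its maximum-activity level below substrate inhibition: 10 µM for D222A, D222E and R390K-D222E, 25 µM for R390K, and 50 µM for R390A. Reactions were started with 50–500 nM enzyme, raised to 2.0 µM if activity was low.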

Assay [2] relates to Irpex lacteus F17 DyP. The settings on record: cited from earlier work.
The test system of assay [3] is AncDyPD‐b1 R390K‐D222E. Briefly: Steady-state kinetics of peroxidase activity, AncDyPD-b1 R390K-D222E variant. It is filed as biochemical. The settings on record: cooperativity model; 25 °C; H2O2 with ABTS as electron donor. The essentials: as §1
Assay [4] relates to AncDyPD‐b1 D222E. Briefly: Steady-state kinetics of peroxidase activity, AncDyPD-b1 D222E variant. It is filed as biochemical. The settings on record: cooperativity model; 25 °C; H2O2 with ABTS as electron donor. The method in brief:
as §1

Assay [5] concerns AncDyPD‐b1 R390A. Briefly: Steady-state kinetics of peroxidase activity, AncDyPD-b1 R390A variant. It is filed as biochemical. The settings on record: cooperativity model; 25 °C; H2O2 with ABTS as electron donor. The essentials: as §1
In assay [6] the test system is AncDyPD‐b1 R390K. Briefly: Steady-state kinetics of peroxidase activity, AncDyPD-b1 R390K variant. It is filed as biochemical. The settings on record: cooperativity model; 25 °C; H2O2 with ABTS as electron donor. The method in brief: as §1
The test system of assay [7] is FtrDyP. Briefly: Mn2+ oxidation by FtrDyP. Type of assay: biochemical, Funalia (Coriolopsis) trogii. The settings on record: Mn^2+ substrate.
In assay [8] the test system is AncDyPD‐b1. Briefly: Sulfoxidation. Type of assay: biochemical. Particulars: 17, 25, and 30 °C, 36 h, pH 3.5, 1.0 mM H2O2, 2.5 mM thioanisole.

Here are results for six compounds from article PMC8248431 (The Febs Journal, 2021).

Take `CCn1c(=NN=c2sc3cc(S(=O)(=O)O)ccc3n2CC)sc2cc(S(=O)(=O)O)ccc21` [ABTS, 2,2'‐azino‐bis(3‐ethylbenzothiazoline‐6‐sulfonic acid)]: in assay [1] (ABTS oxidation, D222A vs WT), the “fold decrease of KM versus WT” value was found to be 80 fold and the “fold lower k cat than WT” value came to 150 fold. Besides, in assay [2], the Km (in general, the concentration of substrate that gives half-maximal velocity) is 62 µM and the k cat is 8356 s⁻¹.

For `OO` [H2O2, hydrogen peroxide], the “n (cooperativity constant)” value in assay [1] amounted to 1; in assay [3], 2.2; in assay [4], 1.4; in assay [5], 1; in assay [6] it was 1.2.

For `O=S(=O)([O-])[O-].[Mn+2]` [Mn^2+, MnSO4], the “efficiency of FtrDyP relative to AncDyPD‐b1” value in assay [7] turned out to be 500 times.

`Nc1c(N=Nc2ccc(S(=O)(=O)CCOS(=O)(=O)[O-])cc2)c(S(=O)(=O)[O-])cc2cc(S(=O)(=O)[O-])c(N=Nc3ccc(S(=O)(=O)CCOS(=O)(=O)[O-])cc3)c(O)c12.[Na+].[Na+].[Na+].[Na+]` [RB5, Reactive Black 5]: the “n (cooperativity constant)” value stood at 2.8 in assay [1]; 2.3 in assay [3]; 2.2 in assay [4]; 1 in assay [5]; 2.1 in assay [6].

For the compound `Nc1c(S(=O)(=O)[O-])cc(Nc2cccc(S(=O)(=O)CCOS(=O)(=O)[O-])c2)c2c1C(=O)c1ccccc1C2=O.[Na+].[Na+]` [RB19, Reactive Blue 19], in assay [2], the Km is 133 µM and the k cat is 5345 s⁻¹.

Turning to `CSc1ccccc1` [thioanisole], the “conversion (peroxygenase activity, sulfoxidation)” value in assay [8] was “no conversion”.
